Data set [1] concerns Plasmodium berghei. The data set can be described thus: Anti-plasmodial activity against Plasmodium berghei ANKA infected in mouse assessed as suppression in blood parasitemia level at 0.048 mmol/kg/day, po administered as single dose at 24 hrs time interval from day 1 to day 3 and measured 96 hrs post infection by Giemsa staining based microscopic method relative to control. It is filed as functional. Put shortly: (§1)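 Swiss albino mice, five per group, were infected i.v. on day 0 with 0.2 ml of 2 x 10^7 P. berghei ANKA parasitized erythrocytes. Oral dosing at 0.048 mmol/kg/day began 2 h later and repeated daily on days 1-3. The vehicle was 7% Tween and 3% ethanol in water. Giemsa smears were read on day 4 (5 fields of ~100 RBC). Suppression was taken against vehicle controls, and survival was tracked per mouse.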

For data set [2], the system named is Plasmodium berghei. The data set can be described thus: Anti-plasmodial activity against Plasmodium berghei ANKA infected in mouse assessed as mean survival time at 0.048 mmol/kg/day, po administered as single dose at 24 hrs time interval from day 1 to day 3 and measured 96 hrs post infection (reference value: 4.33 +/- 0.7 day). It is filed as functional.
Data set [3] relates to Plasmodium falciparum. The data set can be described thus: Anti-plasmodial activity against chloroquine resistant Plasmodium falciparum RKL9 infected in human erythrocytes after 24 hrs by Giemsa staining-based method. The format is functional, organism-based. As to conditions: RKL9, 24 h. Put shortly:
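Chloroquine-resistant RKL9 kept in continuous culture (Trager-Jensen). Parasitaemia adjusted to 1-1.5% with fresh human B(+) RBC in RPMI 1640 with 10% AB(+) serum. Two-fold serial dilutions from ethanol stock, duplicate wells, 37°C for 24 h. Giemsa smears scored as schizonts per 100 asexual parasites. Schizont maturation inhibition = 1 − Nt/Nc x 100; IC50 derived.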

Data set [4] concerns Erythrocyte. Briefly: Antiinflammatory activity in RBC (unknown origin). The format is functional.
Data set [5] concerns Erythrocyte. Briefly: Antihemolytic activity in RBC (unknown origin). The format is functional.
Data set [6] in a line: Selectivity ratio of IC50 for antihemolytic activity in RBC (unknown origin) to IC50 for chloroquine resistant Plasmodium falciparum RKL9. The format is functional.
Data set [7] has as its system PBMC. Briefly: Cytotoxicity against human PBMC assessed as reduction in cell viability after 30 mins by Neutral red dye-based phase-contrast inverted microscopic analysis. The following applies: 0.5 h. A digest of the protocol: (§2)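 PBMC were isolated from a healthy donor by Ficoll-Hypaque density-gradient centrifugation and exposed to a range of test concentrations. Viability was scored by neutral red uptake, with retained dye taken as proportional to viable cells with intact membranes.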

The subject of data set [8] is PBMC. The data set can be described thus: Cytotoxicity against human PBMC assessed as reduction in cell viability at 6.25 ug/ml after 30 mins by Neutral red dye-based phase-contrast inverted microscopic analysis relative to control. As to conditions: 0.5 h. Put shortly:
as §2

Data set [9] deals with PBMC. The data set can be described thus: Cytotoxicity against human PBMC assessed as reduction in cell viability at 25 ug/ml after 30 mins by Neutral red dye-based phase-contrast inverted microscopic analysis relative to control. As to conditions: 0.5 h. A digest of the protocol:
as §2

In data set [10] the test system is PBMC. Briefly: Cytotoxicity against human PBMC assessed as reduction in cell viability at 100 ug/ml after 30 mins by Neutral red dye-based phase-contrast inverted microscopic analysis relative to control. As to conditions: 0.5 h. A digest of the protocol:
as §2

The nature of data set [11]: Selectivity ratio of IC50 for human PBMC to IC50 for chloroquine resistant Plasmodium falciparum RKL9. It is filed as toxicity. As to conditions: read-out: Ratio IC50.
The nature of data set [12]: Acute toxicity in mouse up to 150 mg/kg, po after 3 days. As to conditions: in vivo, 72 h. It is filed as organism-based. A digest of the protocol: (§3)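 Male mice, 25-30 g, six per group, fasted overnight and weighed before dosing. Compounds given as suspensions in aqueous 1% gum acacia. Five dose groups per compound. Toxicity signs, body-weight change and deaths recorded over 3 days after administration.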

Data set [13] can be described thus: Acute toxicity in mouse assessed as effect on body weight at 150 mg/kg, po after 3 days. It is filed as organism-based. As to conditions: in vivo, 72 h. Put shortly:
as §3

A short description of data set [14]: Acute toxicity in mouse assessed as mouse death at 150 mg/kg, po after 3 days. It is filed as organism-based. As to conditions: in vivo, 72 h. Put shortly: as §3
For data set [15], the system named is Plasmodium berghei. Briefly: Anti-plasmodial activity against Plasmodium berghei ANKA infected in mouse assessed as increase in mean survival time at 0.048 mmol/kg/day, po administered as single dose at 24 hrs time interval from day 1 to day 3 and measured 96 hrs post infection. It is filed as functional, organism-based. Put shortly:
as §1

Data set [16] deals with Erythrocyte. The data set can be described thus: Antihemolytic activity in RBC (unknown origin) relative to control.
Data set [17] has as its system Erythrocyte. The data set can be described thus: Antiinflammatory activity in RBC (unknown origin) relative to control.
Data set [18] relates to Erythrocyte. The data set can be described thus: Antihemolytic activity in RBC (unknown origin) at 20 ug/ml relative to control.
The subject of data set [19] is Erythrocyte. Briefly: Antihemolytic activity in RBC (unknown origin) at 40 ug/ml relative to control.
Data set [20] has as its system Erythrocyte. Briefly: Antiinflammatory activity in RBC (unknown origin) at 20 ug/ml relative to control.
The subject of data set [21] is Erythrocyte. Briefly: Antiinflammatory activity in RBC (unknown origin) at 40 ug/ml relative to control.
Data set [22] relates to Plasmodium falciparum. The data set can be described thus: Potency index, ratio of chloroquine phosphate IC50 to compound IC50 for anti-plasmodial activity against chloroquine resistant Plasmodium falciparum RKL9 infected in human erythrocytes. It is filed as functional.
Data set [23] is described as follows: Selectivity ratio of IC50 for antiinflammatory activity in RBC (unknown origin) to IC50 for chloroquine resistant Plasmodium falciparum RKL9. The format is functional.

The source made the active and inactive calls. The calls are words filed in the database; no cut-off is given here.

For `COc1ccc(-c2nn(-c3ccccc3)cc2C(=O)N/N=C/c2ccncc2)cc1`, the Activity in [1] is 79.31%. In data set [2], the MST is 8.83 days.

As for `C=CCNC(=S)NNC(=O)c1cn(-c2ccccc2)nc1-c1ccc(OC)cc1`, in [1], the Activity came out at 70.11%. Also, in data set [2], the MST is 6.66 days.

Turning to `CCN(CC)CCCC(C)Nc1ccnc2cc(Cl)ccc12.O=P(O)(O)O.O=P(O)(O)O` (stereo not given) [CHLOROQUINE PHOSPHATE], the Activity in data set [1] turned out to be 100%. In addition, the MST in data set [2] is 12.22 days.

Consider `COc1ccc(-c2nn(-c3ccccc3)cc2C(=O)N/N=C2/SCC(=O)N2c2ccccc2)cc1`, for which, in data set [1], the Activity is on record as 82.75%. Besides, in [2], the MST came out at 12.83 days.

With `COc1ccc(-c2nn(-c3ccccc3)cc2C(=O)N/N=C/c2ccc(F)cc2)cc1`, in data set [1], the Activity is recorded as 67.81%. Further, the MST in data set [2] came to 10.5 days.

`C=CCn1c(-c2cn(-c3ccccc3)nc2-c2ccc(OC)cc2)n[nH]c1=S`: the Activity in data set [1] stood at 63.21%. Also, the MST in data set [2] worked out at 5.5 days.

`COc1ccc(-c2nn(-c3ccccc3)cc2C(=O)N/N=C/c2cccs2)cc1`: the Activity in data set [1] was 86.2%. In data set [2], the MST is 11.5 days.

For orientation: IC50 means the point on the concentration scale where inhibition reaches its midpoint. Turning to `COc1ccc(-c2nn(-c3ccccc3)cc2C(=O)N/N=C/c2cc(OC)c(OC)c(OC)c2)cc1`, the Activity in data set [1] stood at 93.1%; in data set [4] it was 29.69%; in [5] it was 41%; in [8], 43%; in data set [9] it was 60%; in data set [10], 77.93%. In addition, the Activity entry in data set [12] was “Non-Toxic”; in [13], “Non-Toxic”; in data set [14], “Non-Toxic”; in [18], 85%; in data set [19], 97.8%; in data set [20], 17.52%. Further, in data set [21], the Activity came out at 5.34%. Also, the IC50 in [3] was determined as 0.0398 µM; in data set [7] it was 31.2 µM; in [16], 121 µM; in data set [17], 52.5 µM. Further, the Ratio IC50 in [6] was 1700. Besides, the selectivity ratio in data set [11] was 783. For the same compound, the result in [15] was Active.

In the case of `C=CCN1C(=O)CS/C1=N/NC(=O)c1cn(-c2ccccc2)nc1-c1ccc(OC)cc1`, in [1], the Activity is on record as 79.31%. Moreover, the MST in [2] is 11.33 days.

For the compound `COc1ccc(-c2nn(-c3ccccc3)cc2C(=O)NNC(C)=O)cc1`, the Activity in data set [1] is 63.21%. Moreover, the MST in data set [2] was 6.66 days.

`COc1ccc(-c2nn(-c3ccccc3)cc2C(=O)NNC(=S)Nc2ccccc2)cc1`: the Activity in [1] was determined as 73.56%. Moreover, in data set [2], the MST is 6.66 days.

`C=CCn1c(-c2ccc(Br)cc2)cs/c1=N/NC(=O)c1cn(-c2ccccc2)nc1-c1ccc(OC)cc1`: the Activity was found to be 90.8% in [1]; 35.23% in [4]; 16% in data set [5]; 8.46% in data set [8]; 16.05% in data set [9]; 39.93% in [10]. Further, the Activity entry in data set [12] is recorded as “Non-Toxic”; in [13], “Non-Toxic”; in data set [14], “Non-Toxic”; in data set [18], 59%; in [19] it was 68%; in data set [20] it was 57.79%. Also, the Activity in data set [21] was 80.34%. Besides, the IC50 worked out at 0.0319 µM in [3], 222 µM in data set [7], 79.5 µM in data set [16] and 13.7 µM in data set [17]. For the same compound, in data set [15], the outcome was Active.

In the case of `CCc1nc(N)nc(N)c1-c1ccc(Cl)cc1` [PYRIMETHAMINE], the Activity in data set [1] was found to be 100%. Further, in data set [3], 0.0125 µM corresponded to half-maximal inhibition (IC50). The result in data set [15] was Active.

Take `COc1ccc(-c2nn(-c3ccccc3)cc2C(=O)N/N=c2/scc(-c3ccc(Br)cc3)n2-c2ccccc2)cc1`: the Activity in [1] is recorded as 81.6%. In addition, the MST in data set [2] was found to be 11.66 days.

With `COc1ccc(-c2nn(-c3ccccc3)cc2-c2n[nH]c(=S)n2-c2ccccc2)cc1`, the Activity in data set [1] is given as 73.56%. In addition, the MST in data set [2] is 7.66 days.

As to `COc1ccc(-c2nn(-c3ccccc3)cc2C(=O)NNC=O)cc1`, the Activity in [1] is reported as 70.11%. Moreover, in data set [2], the MST was 6.66 days.

Take `C=CCn1c(-c2ccccc2)cs/c1=N/NC(=O)c1cn(-c2ccccc2)nc1-c1ccc(OC)cc1`: the Activity in data set [1] worked out at 71.26%. In addition, the MST in [2] came to 7.33 days.

For `COc1ccc(-c2nn(-c3ccccc3)cc2C(=O)N/N=C/c2ccccc2)cc1`, the Activity in data set [1] is 85.05%. Besides, in data set [2], the MST was determined as 9.33 days.

For the compound `COc1ccc(-c2nn(-c3ccccc3)cc2C(=O)N/N=C/c2cccc(O)c2)cc1`, the Activity in data set [1] is 97.7%; in data set [4], 49.03%; in data set [5] it was 32%; in data set [8], -19.18%; in data set [9], 54.42%; in data set [10], 12.78%. For the same compound, the Activity entry in data set [12] is listed as “Non-Toxic”; in data set [13], “Non-Toxic”; in [14], “Non-Toxic”; in [18] it was 40%; in [19] it was 44%; in data set [20] it was 54.31%. Further, the Activity in [21] was 59.58%. The half-inhibitory concentration (IC50) in [3] was 0.0142 µM; in data set [7] it was 1000 µM; in data set [16], 133 µM; in data set [17], 16 µM. Moreover, in [11], the selectivity ratio amounted to 70000. Further, in [15], the result was Active. In addition, the “Ratio IC50” value in [22] turned out to be 13.

Take `COc1ccc(-c2nn(-c3ccccc3)cc2C(=O)N/N=c2/scc(-c3ccccc3)n2-c2ccccc2)cc1`: the Activity in data set [1] is listed as 97.7%; in data set [4], 56.11%; in data set [5], 41%; in [8], -6.2%; in data set [9], -1.63%; in data set [10], 48.27%. Also, the Activity result in data set [12] is “Non-Toxic”; in data set [13], “Non-Toxic”; in data set [14] it was “Non-Toxic”; in data set [18] it was 79%; in data set [19] it was 99.8%; in data set [20], 81.19%. Besides, the Activity in data set [21] came to 106.28%. Besides, the IC50 in [3] was 0.0492 µM; in data set [7] it was 190 µM; in data set [16], 138 µM; in data set [17], 3.49 µM. In addition, the Ratio IC50 in data set [23] stood at 71. In data set [15], the result was Active.

The values are drawn from ChEMBL document CHEMBL4330086, “Synthesis, in silico experiments and biological evaluation of 1,3,4-trisubstituted pyrazole derivatives as antimalarial agents” (Eur J Med Chem, 2019).
